≈ marks a conversion by molar mass, not a printed value. Calls of active or inactive are those of the source. The calls are words filed in the database; no cut-off is given here.
Legend:
[1] = target: T1, Transient receptor potential cation channel subfamily V member 4 (Homo sapiens, UniProt Q9HBA0); experiment: Agonist activity at recombinant human TRPV4 expressed in […] cells at 10 uM by SOX9 luciferase reporter gene assay; type: cell-based
Procedure, shortened: (§1)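 ATDC5 cells stably carrying a SOX9 reporter gene construct and human TRPV4 (pcDNA3.1) were seeded at 2.0 × 10^4 cells/well and treated with compound. Luciferase luminescence was measured the next day.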

[2] = target: T1, Transient receptor potential cation channel subfamily V member 4; experiment: Agonist activity at recombinant human TRPV4 expressed in […] cells by SOX9 luciferase reporter gene assay; type: cell-based; procedure, shortened: as §1
[3] = target: T1, Transient receptor potential cation channel subfamily V member 4; experiment: Agonist activity at recombinant human TRPV4 expressed in HEK293 cells assessed as increase in intracellular calcium level after 30 mins by Fura-2 AM/Pluronic F-127 probe based fluorescence assay; type: cell-based
Procedure, shortened: (§2)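 HEK293 cells transiently expressing human TRPV4 were loaded with 5 µM Fura-2 AM plus 0.2% Pluronic F-127 for 30 min at 37 °C in HEPES buffer (pH 7.4, 1.8 mM CaCl2, 0.1% BSA). They were then washed and resuspended. Intracellular Ca2+ was read by Fura-2 ratio imaging (excitation 340/380 nm, emission 510 nm).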

[4] = target: T1, Transient receptor potential cation channel subfamily V member 4; experiment: Agonist activity at recombinant human TRPV4 expressed in HEK293 cells assessed as increase in intracellular calcium level at 10 uM after 30 mins by Fura-2 AM/Pluronic F-127 probe based fluorescence assay relative to control; type: cell-based; procedure, shortened: as §2
[5] = target: Transient receptor potential cation channel subfamily V member 1 (Homo sapiens) (UniProt Q8NER1); experiment: Agonist activity at human TRPV1 assessed as increase in intracellular calcium level at 10 uM relative to control; type: cell-based
[6] = Solubility of the compound in saline; type: physicochemical
[7] = Protein binding in plasma (unknown origin); type: ADME, cell-free
[8] = species: Homo sapiens; experiment: Induction of chondrogenesis in normal human articular chondrocytes at 62.5 to 1000 nM preincubated for 30 mins followed by medium replacement and measured after 3 days by Alcian blue-staining based assay; type: functional, cell-based
Procedure, shortened: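 Normal human articular chondrocytes were exposed to agonist for 30 min, then the medium was replaced and the cells cultured 3 days. They were fixed in 95% methanol and stained overnight with 0.1% Alcian blue in 0.1 N HCl. Dye was extracted with 6 M guanidine-HCl for 2 h at room temperature, and OD was read at 600 nm.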

[9] = species: Homo sapiens; experiment: Induction of chondrogenesis in normal human articular chondrocytes at 500 nM preincubated for 30 mins followed by medium replacement and measured after 3 days by Alcian blue-staining based assay; type: functional, cell-based
Procedure, shortened: (§3)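 Normal human articular chondrocytes were stimulated with agonist for 30 min, then the medium was replaced. After 3 days' culture, cells were fixed in 95% methanol and stained overnight with 0.1% Alcian blue 8GS in 0.1 N HCl. Dye was extracted with 6 M guanidine-HCl for 2 h at room temperature and read at OD 600 nm.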

[10] = species: Homo sapiens; experiment: Induction of chondrogenesis in normal human articular chondrocytes at <500 nM preincubated for 30 mins followed by medium replacement and measured after 3 days by Alcian blue-staining based assay; type: functional, cell-based; procedure, shortened: as §3

Chain of Transient receptor potential cation channel subfamily V member 1 (Homo sapiens) (Q8NER1 whole entry): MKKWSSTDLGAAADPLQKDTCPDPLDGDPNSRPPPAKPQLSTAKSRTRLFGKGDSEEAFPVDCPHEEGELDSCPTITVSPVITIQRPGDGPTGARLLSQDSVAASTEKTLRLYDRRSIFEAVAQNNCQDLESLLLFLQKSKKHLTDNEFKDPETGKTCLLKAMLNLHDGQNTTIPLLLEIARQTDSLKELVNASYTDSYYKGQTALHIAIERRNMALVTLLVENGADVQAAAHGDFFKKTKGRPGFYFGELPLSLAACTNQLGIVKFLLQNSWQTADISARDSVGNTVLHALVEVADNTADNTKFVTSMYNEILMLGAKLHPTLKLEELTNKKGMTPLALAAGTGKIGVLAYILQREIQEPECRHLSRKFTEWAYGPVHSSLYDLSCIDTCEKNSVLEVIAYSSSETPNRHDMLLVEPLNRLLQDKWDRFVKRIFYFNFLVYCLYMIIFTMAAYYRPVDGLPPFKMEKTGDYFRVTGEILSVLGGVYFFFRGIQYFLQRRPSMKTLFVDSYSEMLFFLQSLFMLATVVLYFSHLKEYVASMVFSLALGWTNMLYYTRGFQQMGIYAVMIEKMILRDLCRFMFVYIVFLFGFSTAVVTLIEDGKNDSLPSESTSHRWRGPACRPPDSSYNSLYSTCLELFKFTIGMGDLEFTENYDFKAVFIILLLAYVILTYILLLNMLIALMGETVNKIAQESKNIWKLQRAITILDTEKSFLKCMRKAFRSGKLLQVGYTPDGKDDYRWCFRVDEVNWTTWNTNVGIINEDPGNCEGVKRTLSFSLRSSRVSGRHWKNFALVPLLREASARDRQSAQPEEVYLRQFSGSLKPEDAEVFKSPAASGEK
T1 sequence (Q9HBA0 whole entry): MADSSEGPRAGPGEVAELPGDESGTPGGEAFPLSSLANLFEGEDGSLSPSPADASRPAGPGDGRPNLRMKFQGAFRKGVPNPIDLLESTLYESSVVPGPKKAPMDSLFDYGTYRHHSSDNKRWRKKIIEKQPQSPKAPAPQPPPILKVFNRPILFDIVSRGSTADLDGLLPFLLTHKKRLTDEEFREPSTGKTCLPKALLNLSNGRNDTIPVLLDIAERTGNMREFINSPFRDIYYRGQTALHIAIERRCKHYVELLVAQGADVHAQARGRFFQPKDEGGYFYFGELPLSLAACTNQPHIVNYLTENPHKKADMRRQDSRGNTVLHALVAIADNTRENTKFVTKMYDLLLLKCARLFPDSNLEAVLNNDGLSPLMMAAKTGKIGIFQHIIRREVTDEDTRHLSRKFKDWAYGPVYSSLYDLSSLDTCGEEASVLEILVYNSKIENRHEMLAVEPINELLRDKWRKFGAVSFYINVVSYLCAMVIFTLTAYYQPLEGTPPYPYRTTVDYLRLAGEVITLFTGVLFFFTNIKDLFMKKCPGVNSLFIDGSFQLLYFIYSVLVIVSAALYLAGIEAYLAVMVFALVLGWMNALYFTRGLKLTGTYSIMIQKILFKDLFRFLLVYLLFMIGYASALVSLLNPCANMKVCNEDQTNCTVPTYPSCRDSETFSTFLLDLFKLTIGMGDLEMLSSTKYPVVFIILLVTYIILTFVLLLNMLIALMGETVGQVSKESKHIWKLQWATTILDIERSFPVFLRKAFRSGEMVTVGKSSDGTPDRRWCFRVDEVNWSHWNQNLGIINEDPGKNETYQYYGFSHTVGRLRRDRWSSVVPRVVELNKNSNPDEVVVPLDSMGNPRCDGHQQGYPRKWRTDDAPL

SMILES: Cc1ccc(-n2c(N3CCN(C)CC3)nc3c(Cl)cccc3c2=O)cc1
- Activity [1]: 9%

SMILES: CCOC(=O)c1ccc(-n2c(N3CCN(C(C)C)CC3)nc3c(F)cccc3c2=O)cc1
- Activity [1]: 1.9%

SMILES: CN1CCN(c2nc3cc(F)ccc3c(=O)n2-c2ccc(C(F)(F)F)cc2)CC1(C)C
- Activity [1]: 5%
- ECmax [2]: 10000 nM
- EC50 [3]: > 30000 nM

SMILES: COc1ccc(-n2c(N3CCN(C)CC3)nc3cc(F)ccc3c2=O)cc1
- Activity [1]: 42.2%
- ECmax [2]: 5000 nM
- EC50 [3]: 4700 nM

SMILES: CN1CCN(c2nc3c(Cl)cccc3c(=O)n2-c2ccc(Cl)cc2)CC1
- Activity [1]: 19.9%
- ECmax [4]: 19%

SMILES: CN1CCN(c2nc3c(F)cccc3c(=O)n2-c2ccc(OC3CCOCC3)cc2)CC1
- Activity [5]: 8.7%
- solubility [6]: 1110 µg/mL (≈ 2520 µM)
- fraction unbound [7]: 0.297
- ECmax [2]: 2500 nM
- EC50 [3]: 870 nM

SMILES: CC(C)[C@H]1CN(c2nc3cc(F)ccc3c(=O)n2-c2ccc(C(F)(F)F)cc2)CCN1C
- ECmax [2]: 5000 nM
- EC50 [3]: > 30000 nM

SMILES: CN1CCN(c2nc3cc(F)ccc3c(=O)n2-c2ccc(OC(F)(F)F)cc2)CC1
- Activity [5]: 6.2%
- ECmax [2]: 625 nM
- EC50 [3]: 663 nM

SMILES: CC(C)c1ccc(-n2c(N3CCN(C)CC3)nc3c(F)cccc3c2=O)cc1
- ECmax [2]: 2500 nM
- EC50 [3]: 910 nM

SMILES: COc1ccc(-n2c(N(C)CCN(C)C)nc3cc(F)ccc3c2=O)cc1
- Activity [1]: 0%

SMILES: CN1CCN(c2nc3cc(F)ccc3c(=O)n2-c2ccc(C(F)(F)F)cc2)CC12CC2
- Activity [1]: 1.2%

SMILES: CCN1CCN(c2nc3cc(F)ccc3c(=O)n2-c2ccc(OC)cc2)CC1
- Activity [1]: 41%
- EC50 [3]: 12200 nM

SMILES: CN1CCN(c2nc3c(F)cccc3c(=O)n2-c2ccc(C(F)(F)F)cc2)CC1
- ECmax [2]: 2500 nM
- EC50 [3]: 1440 nM

SMILES: CN1CCN(c2nc3c(F)cccc3c(=O)n2-c2ccc(SC(F)(F)F)cc2)CC1
- Activity [8]: Active
- Activity [5]: 3.1%
- solubility [6]: 952 µg/mL (≈ 2170 µM)
- ECmax [2]: 156 nM
- EC50 [3]: 200 nM

SMILES: CC(C)C[C@H]1CN(c2nc3cc(F)ccc3c(=O)n2-c2ccc(C(F)(F)F)cc2)CCN1C
- Activity [1]: 0.9%

SMILES: CC(C)C[C@H](NC(=O)c1cc2ccccc2s1)C(=O)NCCCN(C)S(=O)(=O)c1ccc(Cl)cc1Cl
- solubility [6]: 3.6 µg/mL (≈ 6.31 µM)
- Activity [9]: Active
- Activity [10]: inactive
- ECmax [2]: 312 nM
- EC50 [3]: 740 nM

SMILES: CC(C)C[C@H](NC(=O)c1cc2ccccc2s1)C(=O)N1CCN(C(=O)[C@H](CO)NS(=O)(=O)c2ccc(Cl)cc2Cl)CC1
- EC50 [3]: 49 nM

SMILES: CCOC(=O)c1ccc(-n2c(N3CCC(N(C)C)C3)nc3c(F)cccc3c2=O)cc1 (stereo unspecified)
- Activity [1]: 2.2%
